From PMC6900553 (Acta Pharmaceutica Sinica. B, 2019)

Key:
[1] = Caco-2 cell permeability assay; conditions: human
[2] = system: A431 human tumor xenografts; assay: A431 human tumor xenograft study in nude mice; type: in vivo; conditions: A431 xenograft tumor tissue protein, Western blot
Outline: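 Athymic BALB/c nude mice, 4–6 weeks old, were implanted s.c. at one site with 1.5 × 10^7 A431 cells under anaesthesia. At 100–200 mm3, mice were randomised into four groups. Saline vehicle (0.1 mL/10 g) or test compound at 10 or 40 mg/kg was given i.g. daily for 27 days. Caliper tumour size and body weight were recorded every 2 days. Excised tumours were weighed, RIPA-extracted and Western blotted; mean ± SD, n = 3.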

[3] = Metabolic stability in rat liver microsomes; type: in vitro ADME; conditions: pH 7.4
Outline: (§1)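 Liver microsomes were incubated in PBS pH 7.4 at 37 °C with test compound at 1 μmol/L final (1.5 μmol/L in the microsome pre-mix, 0.75 mg/mL microsomes). The reaction was started with NADPH (6 mmol/L stock). Samples at 0, 5, 15, 30 and 45 min were quenched with acetonitrile containing internal standard, vortexed, centrifuged and analysed by LC–MS/MS. Results were expressed as % parent remaining, giving t1/2.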

[4] = Metabolic stability in mouse liver microsomes; type: in vitro ADME; conditions: pH 7.4
Outline: as §1

[5] = Metabolic stability in dog liver microsomes; type: in vitro ADME; conditions: pH 7.4
Outline: as §1

[6] = Metabolic stability in monkey liver microsomes; type: in vitro ADME; conditions: pH 7.4
Outline: as §1

[7] = Pharmacokinetic study in rats; type: in vivo; conditions: Sprague-Dawley, rat, plasma; for AUC: mean ± SD, n = 3

SMILES	Papp A→B at 90 min, 10 μmol/L [1] [×10⁻⁶ cm/s]	Papp B→A at 90 min, 10 μmol/L [1] [×10⁻⁶ cm/s]	efflux ratio at 90 min, 10 μmol/L [1]	p-EGFR and p-AKT in tumor extracts [2]	half-life at 1 μmol/L [3] [min]	half-life at 1 μmol/L [4] [min]	half-life at 1 μmol/L [5] [min]	half-life at 1 μmol/L [6] [min]	MRT inf ([7]; iv, 10 mg/kg) [min]	AUC ([7]; iv, 10 mg/kg, AUCINF_plasma, i.v. 10 mg/kg) [ng·h/mL]	AUC ([7]; iv, 10 mg/kg, AUClast_plasma, i.v. 10 mg/kg) [ng·h/mL]	bioavailability ([7]; oral, 40 mg/kg) [%]	Cmax ([7]; po, 40 mg/kg) [ng/mL]	Tmax ([7]; po, 40 mg/kg) [min]	half-life ([7]; po, 40 mg/kg) [min]	AUC ([7]; po, 40 mg/kg, AUCINF_plasma, p.o. 40 mg/kg) [ng·h/mL]	AUC ([7]; po, 40 mg/kg, AUClast_plasma, p.o. 40 mg/kg) [ng·h/mL]
CC[C@H]1OC(=O)[C@H](C)[C@@H](O[C@H]2C[C@@](C)(OC)[C@@H](O)[C@H](C)O2)[C@H](C)[C@@H](O[C@@H]2O[C@H](C)C[C@H](N(C)C)[C@H]2O)[C@](C)(O)C[C@@H](C)C(=O)[C@H](C)[C@@H](O)[C@]1(C)O [Erythromycin]	0.09 ± 0.03	22.18 ± 0.02	240	–	–	–	–	–	–	–	–	–	–	–	–	–	–
COc1cc2ncnc(Nc3ccc(F)c(Cl)c3)c2cc1OCCCN1CCOCC1 [Gefitinib]	8.37 ± 0.01	15.52 ± 0.02	–	clearly inhibited	21.2	8.38	34.5	4.66	272 ± 11.4	7800 ± 1460	7720 ± 1430	66.5 ± 22.8	1480 ± 395	260 ± 173	231 ± 21	20800	20500
COCCc1ccc(OCC(O)CNC(C)C)cc1 (stereo not shown) [Metoprolol]	40.04 ± 0.05	30.92 ± 0.03	0.77	–	–	–	–	–	–	–	–	–	–	–	–	–	–
